From ChEMBL document CHEMBL1138136, “Aplysamine-1 and related analogs as histamine H3 receptor antagonists” (Bioorg Med Chem Lett, 2006)

How the values were obtained:
Histamine H3 receptor [1] = biological target: T1, Histamine H3 receptor (Homo sapiens, UniProt Q9Y5N1); assay: Displacement of N-[3H]methylhistamine from human histamine H3 receptor expressed in SK-N-MC cells; assay type: cell-based
Histamine H3 receptor [2] = biological target: Histamine H3 receptor (Rattus norvegicus, UniProt Q9QYN8); assay: Displacement of N-[3H]methylhistamine from rat histamine H3 receptor in rat cortical hemispheres
Sequence of Histamine H3 receptor (Rattus norvegicus, UniProt Q9QYN8) (Q9QYN8 whole entry): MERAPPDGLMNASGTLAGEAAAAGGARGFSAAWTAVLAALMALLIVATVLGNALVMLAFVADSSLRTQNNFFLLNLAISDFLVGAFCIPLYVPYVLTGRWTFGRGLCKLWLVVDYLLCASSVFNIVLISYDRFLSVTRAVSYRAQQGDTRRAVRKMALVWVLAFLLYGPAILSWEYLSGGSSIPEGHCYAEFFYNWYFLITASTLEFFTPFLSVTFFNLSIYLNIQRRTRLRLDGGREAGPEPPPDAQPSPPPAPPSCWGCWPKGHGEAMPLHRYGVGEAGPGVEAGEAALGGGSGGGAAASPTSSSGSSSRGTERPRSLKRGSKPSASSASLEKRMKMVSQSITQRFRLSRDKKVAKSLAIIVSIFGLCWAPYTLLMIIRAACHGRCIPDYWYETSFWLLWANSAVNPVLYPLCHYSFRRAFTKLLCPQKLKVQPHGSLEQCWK

Histamine H3 receptor [3] = biological target: T1, Histamine H3 receptor; assay: Activity against human histamine H3 receptor by histamine induced inhibition of forskolin stimulated cAMP accumulation in SK-N-MC cells; assay type: functional, cell-based; settings: read-out: pA2 (converted)
Summary of the method: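 SK-N-MC cells overexpressing human H3 receptor; antagonist-induced rightward shifts of histamine dose–response curves for inhibition of forskolin-stimulated cAMP accumulation measured. pA2 obtained by Schild regression analysis.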

T1 sequence (Q9Y5N1 whole entry): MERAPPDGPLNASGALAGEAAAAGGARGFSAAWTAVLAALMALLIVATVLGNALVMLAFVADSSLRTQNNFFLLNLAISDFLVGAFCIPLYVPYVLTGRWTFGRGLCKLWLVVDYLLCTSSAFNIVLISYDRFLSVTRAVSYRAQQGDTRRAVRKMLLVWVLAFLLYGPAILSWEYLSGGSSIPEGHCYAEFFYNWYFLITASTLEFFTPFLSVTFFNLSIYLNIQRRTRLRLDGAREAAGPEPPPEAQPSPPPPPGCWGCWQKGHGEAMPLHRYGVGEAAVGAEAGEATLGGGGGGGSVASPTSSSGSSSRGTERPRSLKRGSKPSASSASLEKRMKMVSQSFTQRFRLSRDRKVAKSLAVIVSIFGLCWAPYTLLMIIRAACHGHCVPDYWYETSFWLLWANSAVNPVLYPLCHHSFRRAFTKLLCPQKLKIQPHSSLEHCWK

SMILES	Ki (Histamine H3 receptor [1])	Ki (Histamine H3 receptor [2])	Kb (Histamine H3 receptor [3])
Brc1cc(CN2CCCCC2)cc(Br)c1OCCCN1CCCCC1	8 nM	57 nM	7.24 nM
CN(C)CCCOc1ccc(CN(C)C)cc1	18 nM	255 nM	
CN(C)CCOc1ccc(CCN(C)C)cc1	40 nM	345 nM	
CN(C)CCCOc1c(Br)cc(CN(C)C)cc1Br	36 nM	319 nM	
CN(C)CCCOc1ccc(CCN(C)C)cc1	6 nM	89 nM	17 nM
CN(C)CCc1ccc(OCCCN2CCCCC2)cc1	0.5 nM	5 nM	0.501 nM
CN(C)CCCOc1ccc(CN2CCCCC2)cc1	3 nM	45 nM	9.33 nM
CN(C)CCc1ccc(OCCN2CCCCC2)cc1	14 nM	50 nM	
CCCCN(CCCC)CCCOc1ccc(-c2cn3c(C)cccc3n2)cc1	4000 nM		
CN(C)CCCOc1c(Br)cc(CCN(C)C)cc1Br [APLYSAMINE]		249 nM	
c1cc(OCCCN2CCCCC2)ccc1CN1CCCCC1 [JNJ-5207852]		1 nM	
